Test results as given in ChEMBL document CHEMBL1240299, “C3-symmetric peptide scaffolds are functional mimetics of trimeric CD40L” (Nat Chem Biol, 2005).
Calls of active or inactive are those of the source. No cut-off for these calls is given here. Non-standard residues stand in square brackets, D forms with d. Residues, ends and D or L forms follow the SMILES beside them. Groups on a side chain read outwards from the residue. Ahx = NCCCCCC(=O)O

Key:
[1] = tested on: BL-41; assay: Induction of apoptosis in CD40-positive human BL41 cells assessed as level of CD40 expression by mean fluorescence intensity; type: functional, cell-based
[2] = tested on: D1; assay: Induction of mouse D1 cell maturation assessed as CD86 expression at 5 to 10 uM after 48 hrs by flow cytometry in presence of 10 ug/ml LPS inhibitor polymyxin B; type: functional, cell-based
Method in brief: (§1)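 D1 cells (2×10^5 ml⁻¹, 48 h preculture) were treated 48 h with inducers in fresh medium. Assays were also run with polymyxin B present to exclude LPS-driven activation, and LPS at 10 µg ml⁻¹ was the reference stimulus. Cells were harvested in PBS/EDTA and surface maturation markers were measured by flow cytometry.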

[3] = tested on: D1; assay: Induction of mouse D1 cell maturation assessed as CD54 expression at 5 to 10 uM after 48 hrs by flow cytometry in presence of 10 ug/ml LPS inhibitor polymyxin B; type: functional, cell-based; method in brief: as §1
[4] = tested on: BL-41; assay: Induction of apoptosis in CD40-positive human BL41 cells assessed as decrease in mitochondrial membrane potential after 16 hrs by mean fluorescence intensity; type: functional, cell-based
Method in brief: (§2)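 BL41 Burkitt lymphoma cells in RPMI 1640 with 10% FBS were seeded at 5×10^5 ml⁻¹ and exposed to inducers at 37 °C (16 h). Apoptosis was read by flow cytometry, either as loss of DiOC₆(3) uptake (Δψm) or as annexin V–FITC/PI co-staining. Specific apoptosis % = (treated − control)×100/(100 − control). Values are means of three independent experiments.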

[5] = tested on: BL-41; assay: Induction of apoptosis in CD40-positive human BL41 cells assessed as decrease in reduction in DiOC6 dye uptake after DAPI staining by epifluorescence microscopy; type: functional, cell-based
[6] = tested on: BL-41; assay: Induction of apoptosis in CD40-positive human BL41 cells assessed as detection of phosphatidylserine expression using annexin V-FITC and propidium iodine staining by flow cytometry; type: functional, cell-based; method in brief: as §2
[7] = molecular target: T1, Tumor necrosis factor receptor superfamily member 5 (Homo sapiens, UniProt P25942); assay: Inhibition of recombinant human CD40L:mouse CD8 tail binding to human CD40 by surface plasmon resonance method
Method in brief: (§3)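 hCD40:mIg was captured on an anti-mouse Ig chip. A fixed amount of soluble hCD40L:CD8 was premixed with increasing ligand concentrations, and the mixtures were injected at 25 °C in HBS-EP, 30 µl min⁻¹, 5 min association and 5 min dissociation. Regeneration was 50 mM HCl. Inhibition of CD40L binding was taken from reference-subtracted sensorgrams.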

[8] = tested on: D1; assay: Induction of mouse D1 cell maturation assessed as CD80 expression at 5 to 10 uM after 48 hrs by flow cytometry in presence of 10 ug/ml LPS inhibitor polymyxin B; type: functional, cell-based; method in brief: as §1
[9] = molecular target: T1, Tumor necrosis factor receptor superfamily member 5; assay: Inhibition of recombinant human CD40L:mouse CD8 tail binding to human CD40 at 10 uM by surface plasmon resonance method; method in brief: as §3
[10] = tested on: BL-41; assay: Induction of apoptosis in CD40-positive human BL41 cells assessed as reduction in DiOC6 dye uptake after DAPI staining
[11] = tested on: A20; assay: Induction of apoptosis in mouse CD40-expressing mouse A20 cells assessed as decrease in mitochondrial membrane potential after 16 hrs by mean fluorescence intensity; type: functional, cell-based
Method in brief: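 Mouse A20 lymphoma cells treated at 37 °C and analysed by flow cytometry for reduced DiOC₆(3) uptake (loss of mitochondrial membrane potential). Result given as percentage specific apoptosis relative to untreated control cells.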

[12] = molecular target: T2, Tumor necrosis factor receptor superfamily member 1B (Homo sapiens) (UniProt P20333); assay: Binding affinity to human Tumor necrosis factor receptor 2 by surface plasmon resonance method
T2 sequence (whole entry): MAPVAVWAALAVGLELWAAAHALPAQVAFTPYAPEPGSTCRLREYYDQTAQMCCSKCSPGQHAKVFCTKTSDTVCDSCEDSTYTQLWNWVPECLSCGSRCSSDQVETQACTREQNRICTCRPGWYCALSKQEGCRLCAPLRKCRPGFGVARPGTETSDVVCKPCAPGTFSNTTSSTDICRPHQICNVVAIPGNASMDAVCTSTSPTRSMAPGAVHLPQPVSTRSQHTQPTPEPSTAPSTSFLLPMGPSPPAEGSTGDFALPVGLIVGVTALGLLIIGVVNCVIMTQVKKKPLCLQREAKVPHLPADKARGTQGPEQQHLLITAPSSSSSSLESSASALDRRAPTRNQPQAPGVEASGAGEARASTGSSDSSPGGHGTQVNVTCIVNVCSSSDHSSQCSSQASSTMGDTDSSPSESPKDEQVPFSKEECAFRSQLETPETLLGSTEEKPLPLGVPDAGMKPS
Method in brief: (§4)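 TNFR:Fc fusion proteins were captured on an anti-Ig-coated CM5 chip at equivalent protein mass. An irrelevant IgG2a served as control surface. Ligands were injected at several concentrations at 25 °C in HBS-EP running buffer, pH 7.4, 30 µl min⁻¹ flow, 5 min association and 5 min dissociation, with 50 mM HCl regeneration. Reference-subtracted sensorgrams were fitted to binding models.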

[13] = tested on: D1; assay: Induction of interleukin-12 production in mouse D1 cells by RT-PCR method; type: functional, cell-based
Method in brief: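 D1 cells, precultured 48 h at 2×10^5 ml⁻¹, were given fresh medium containing inducers. After incubation, RNA was analysed by comparative RT-PCR for IL-12 p40 mRNA, with Gapdh as housekeeping control. LPS at 10 µg ml⁻¹ served as reference stimulus.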

[14] = molecular target: T3, Tumor necrosis factor receptor superfamily member 1A (Homo sapiens) (UniProt P19438); assay: Binding affinity to human TNFR1 by surface plasmon resonance method; method in brief: as §4
T3 sequence (whole entry): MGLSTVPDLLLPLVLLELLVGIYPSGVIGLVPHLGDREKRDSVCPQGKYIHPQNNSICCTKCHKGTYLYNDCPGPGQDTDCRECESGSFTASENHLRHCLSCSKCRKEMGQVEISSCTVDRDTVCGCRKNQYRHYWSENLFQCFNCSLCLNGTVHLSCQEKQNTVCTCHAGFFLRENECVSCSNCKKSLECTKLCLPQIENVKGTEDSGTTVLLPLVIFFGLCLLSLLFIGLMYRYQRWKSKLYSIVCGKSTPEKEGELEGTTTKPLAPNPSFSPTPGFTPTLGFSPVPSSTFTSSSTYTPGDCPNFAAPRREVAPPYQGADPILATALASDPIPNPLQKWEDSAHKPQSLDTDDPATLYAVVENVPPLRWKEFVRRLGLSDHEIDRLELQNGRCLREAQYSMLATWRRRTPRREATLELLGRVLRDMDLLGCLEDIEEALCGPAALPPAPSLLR

[15] = molecular target: Tumor necrosis factor receptor superfamily member 3 (Homo sapiens) (UniProt P36941); assay: Binding affinity to human lymphotoxin beta receptor by surface plasmon resonance method
Method in brief: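 TNFR:Fc fusion captured at 5 µl min⁻¹ on a CM5 chip precoated by amine coupling with rabbit anti-mouse Ig or goat anti-human Ig (~10,000 RU). Mimetics injected at several concentrations at 30 µl min⁻¹, 5 min association and 5 min dissociation, 25 °C, HBS-EP pH 7.4. Regeneration 30 s with 50 mM HCl. Control-channel sensorgrams subtracted and fitted to binding models.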

[16] = Activation of NF-kappaB pathway in mouse D1 cells assessed as increased degradation of IkappaBalpha protein by immunoblotting assay; type: functional, cell-based
Method in brief: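 D1 dendritic cells grown in IMDM with 10% FBS and 30% NIH/3T3 supernatant as GM-CSF source; 2×10^5 cells ml⁻¹ precultured 48 h, then fresh medium with inducers added. Cells washed, harvested in PBS/2 mM EDTA, lysed and immunoblotted for IκBα, with actin as loading reference; IκBα/actin band intensity ratio reported.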

[17] = molecular target: T4, Tumor necrosis factor receptor superfamily member EDAR (Homo sapiens) (UniProt Q9UNE0); assay: Binding affinity to human Ectodysplasin-A receptor by surface plasmon resonance method; method in brief: as §4
T4 sequence (whole entry): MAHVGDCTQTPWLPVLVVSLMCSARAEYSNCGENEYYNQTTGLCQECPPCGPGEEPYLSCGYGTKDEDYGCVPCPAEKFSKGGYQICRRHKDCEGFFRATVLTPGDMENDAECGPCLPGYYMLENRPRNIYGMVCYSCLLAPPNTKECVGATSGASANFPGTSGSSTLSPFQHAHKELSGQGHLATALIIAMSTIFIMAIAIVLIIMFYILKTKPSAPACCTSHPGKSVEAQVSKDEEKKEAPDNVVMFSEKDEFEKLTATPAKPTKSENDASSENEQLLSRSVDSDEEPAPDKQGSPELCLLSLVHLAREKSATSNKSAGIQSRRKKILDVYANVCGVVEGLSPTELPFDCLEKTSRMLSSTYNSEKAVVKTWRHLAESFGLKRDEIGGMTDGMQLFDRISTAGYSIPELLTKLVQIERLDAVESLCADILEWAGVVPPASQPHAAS

[18] = molecular target: T5, Tumor necrosis factor receptor superfamily member 17 (Mus musculus) (UniProt O88472); assay: Binding affinity to mouse B-cell maturation protein by surface plasmon resonance method; method in brief: as §4
T5 sequence (whole entry): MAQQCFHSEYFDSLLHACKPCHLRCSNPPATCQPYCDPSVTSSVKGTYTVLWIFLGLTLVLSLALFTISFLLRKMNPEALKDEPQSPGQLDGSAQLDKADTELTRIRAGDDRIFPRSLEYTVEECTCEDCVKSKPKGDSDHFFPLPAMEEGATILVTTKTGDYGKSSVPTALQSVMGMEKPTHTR

[19] = molecular target: Tumor necrosis factor receptor superfamily member 10A (Homo sapiens) (UniProt O00220); assay: Binding affinity to human TNF-related apoptosis-inducing ligand receptor 1 by surface plasmon resonance method; method in brief: as §4
Tumor necrosis factor receptor superfamily member 10A (Homo sapiens), sequence (O00220 whole entry): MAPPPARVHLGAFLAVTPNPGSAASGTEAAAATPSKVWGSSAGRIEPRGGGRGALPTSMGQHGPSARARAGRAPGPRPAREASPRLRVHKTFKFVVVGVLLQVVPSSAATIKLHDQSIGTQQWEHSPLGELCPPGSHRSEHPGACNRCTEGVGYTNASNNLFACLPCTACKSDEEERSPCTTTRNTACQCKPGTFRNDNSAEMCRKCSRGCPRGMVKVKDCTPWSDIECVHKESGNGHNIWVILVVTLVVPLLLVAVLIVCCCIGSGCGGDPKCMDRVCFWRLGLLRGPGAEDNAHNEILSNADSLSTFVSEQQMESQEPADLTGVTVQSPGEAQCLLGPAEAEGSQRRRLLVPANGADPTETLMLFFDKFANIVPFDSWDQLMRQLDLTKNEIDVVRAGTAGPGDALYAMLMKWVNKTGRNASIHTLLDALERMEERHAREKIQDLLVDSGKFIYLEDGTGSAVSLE

T1 sequence (P25942 whole entry): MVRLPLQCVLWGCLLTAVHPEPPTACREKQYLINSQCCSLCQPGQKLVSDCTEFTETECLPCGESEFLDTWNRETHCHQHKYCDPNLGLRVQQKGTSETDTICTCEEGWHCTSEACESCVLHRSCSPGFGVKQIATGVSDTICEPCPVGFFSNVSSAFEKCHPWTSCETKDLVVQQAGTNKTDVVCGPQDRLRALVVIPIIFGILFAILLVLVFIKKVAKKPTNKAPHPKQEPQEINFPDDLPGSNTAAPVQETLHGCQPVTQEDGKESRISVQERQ
Tumor necrosis factor receptor superfamily member 3 (Homo sapiens), sequence (P36941 whole entry, the tested form may be a part): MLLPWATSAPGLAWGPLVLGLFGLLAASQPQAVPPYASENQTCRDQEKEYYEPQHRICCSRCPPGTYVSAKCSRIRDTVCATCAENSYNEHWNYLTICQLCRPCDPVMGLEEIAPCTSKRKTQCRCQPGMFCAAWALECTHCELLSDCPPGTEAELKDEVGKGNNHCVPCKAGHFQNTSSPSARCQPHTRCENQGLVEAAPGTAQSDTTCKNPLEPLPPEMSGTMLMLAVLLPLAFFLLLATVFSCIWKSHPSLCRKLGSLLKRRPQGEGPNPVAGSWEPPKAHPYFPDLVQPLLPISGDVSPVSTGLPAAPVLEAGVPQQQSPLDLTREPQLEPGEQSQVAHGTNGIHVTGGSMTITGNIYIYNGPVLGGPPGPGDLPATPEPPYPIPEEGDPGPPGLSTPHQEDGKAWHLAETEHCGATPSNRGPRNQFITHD

SMILES | Activity [1] | Activity [2] | Activity [3] | Activity [4] | Activity [5] | Activity [6] | inhibition [7] | Activity [8] | inhibition [9] [%] | IC50 [7] [nM] | Activity [10] | Activity [11] | Activity [12] | Activity [13] | Activity [14] | Activity [15] | Activity [16] | Activity [17] | Activity [18] | Activity [19]
C[C@@H](NC(=O)[C@H](CCCCNC(=O)CCCCCNC(=O)[C@H](Cc1ccc(O)cc1)NC(=O)[C@H](Cc1ccc(O)cc1)NC(=O)CNC(=O)[C@@H](N)CCCCN)NC(=O)[C@@H](C)NC(=O)[C@H](CCCCNC(=O)CCCCCNC(=O)[C@H](Cc1ccc(O)cc1)NC(=O)[C@H](Cc1ccc(O)cc1)NC(=O)CNC(=O)[C@@H](N)CCCCN)NC(=O)[C@@H](C)NC(=O)[C@@H](N)CCCCNC(=O)CCCCCNC(=O)[C@H](Cc1ccc(O)cc1)NC(=O)[C@H](Cc1ccc(O)cc1)NC(=O)CNC(=O)[C@@H](N)CCCCN)C(=O)O | inactive | inactive | inactive | inactive | inactive | inactive | inactive | inactive |  |  |  |  |  |  |  |  |  |  |  | 
NCCCC[C@H](N)C(=O)NCC(=O)N[C@@H](Cc1ccc(O)cc1)C(=O)N[C@@H](Cc1ccc(O)cc1)C(=O)NCCCCCC(=O)O (H-KGYY[Ahx]-OH) | inactive | inactive | inactive | inactive | inactive | inactive | inactive | inactive |  |  |  |  |  |  |  |  |  |  |  | 
NCCCC[C@H](N)C(=O)NCC(=O)N[C@@H](Cc1ccc(O)cc1)C(=O)N[C@@H](Cc1ccc(O)cc1)C(=O)NCCCCCC(=O)NCCCOCC(COCCCNC(=O)CCCCCNC(=O)[C@H](Cc1ccc(O)cc1)NC(=O)[C@H](Cc1ccc(O)cc1)NC(=O)CNC(=O)[C@@H](N)CCCCN)(COCCCNC(=O)CCCCCNC(=O)[C@H](Cc1ccc(O)cc1)NC(=O)[C@H](Cc1ccc(O)cc1)NC(=O)CNC(=O)[C@@H](N)CCCCN)NC(=O)CCC(N)=O | inactive |  |  | inactive | inactive | inactive |  |  | 20 | > 10000 |  |  |  |  |  |  |  |  |  | 
C[C@H]1NC(=O)[C@H](CCCCN)NC(=O)[C@@H](C)NC(=O)[C@H](CCCCN)NC(=O)[C@@H](C)NC(=O)[C@H](CCCCN)NC1=O | inactive | inactive | inactive | inactive | inactive | inactive | inactive | inactive |  |  |  |  |  |  |  |  |  |  |  | 
NCCCC[C@H](N)C(=O)NCC(=O)N[C@@H](Cc1ccc(O)cc1)C(=O)N[C@@H](Cc1ccc(O)cc1)C(=O)NCCCCCC(=O)NCCCC[C@@H]1CNC(=O)C[C@H](CCCCNC(=O)CCCCCNC(=O)[C@H](Cc2ccc(O)cc2)NC(=O)[C@H](Cc2ccc(O)cc2)NC(=O)CNC(=O)[C@@H](N)CCCCN)NC[C@H](CCCCNC(=O)CCCCCNC(=O)[C@H](Cc2ccc(O)cc2)NC(=O)[C@H](Cc2ccc(O)cc2)NC(=O)CNC(=O)[C@@H](N)CCCCN)NC(=O)C1 | Active |  |  | Active | Active | Active |  |  |  | 50 | Active |  |  |  |  |  |  |  |  | 
C[C@H]1NC(=O)[C@H](CCCCNC(=O)CCCCCNC(=O)[C@H](Cc2ccc(O)cc2)NC(=O)[C@H](Cc2ccc(O)cc2)NC(=O)CNC(=O)[C@@H](N)CCCCN)NC(=O)[C@@H](C)NC(=O)[C@H](CCCCNC(=O)CCCCCNC(=O)[C@H](Cc2ccc(O)cc2)NC(=O)[C@H](Cc2ccc(O)cc2)NC(=O)CNC(=O)[C@@H](N)CCCCN)NC(=O)[C@@H](C)NC(=O)[C@H](CCCCNC(=O)CCCCCNC(=O)[C@H](Cc2ccc(O)cc2)NC(=O)[C@H](Cc2ccc(O)cc2)NC(=O)CNC(=O)[C@@H](N)CCCCN)NC1=O (cyclo(K([Ahx-Tyr-Tyr-Gly-Lys])[dA]K([Ahx-Tyr-Tyr-Gly-Lys])[dA]K([Ahx-Tyr-Tyr-Gly-Lys])[dA])) | Active | Active | Active | Active | Active | Active |  | Active |  | 78 |  | Active | inactive | Active | inactive | inactive | Active | inactive | inactive | inactive
